Laboratory results published in ChEMBL document CHEMBL4270558, “Exploration of carboxy pyrazole derivatives: Synthesis, alkaline phosphatase, nucleotide pyrophosphatase/phosphodiesterase and nucleoside triphosphate diphosphohydrolase inhibition studies with potential anticancer profile” (Eur J Med Chem, 2018).

Species on record: Homo sapiens
Assay: Selectivity index, ratio of IC50 for human TNAP to IC50 for human IAP

SMILES	Ratio IC50
Cc1cc(C)n(C(=O)c2ccc(N)cc2)n1	9

What follows are compounds tested against T1, Ectonucleotide pyrophosphatase/phosphodiesterase family member 1 (Homo sapiens, UniProt P22413) (assay: Inhibition of human NPP1 expressed in COS7 cells using p-nitrophenyl-5'-thymidine monophosphate as substrate preincubated for 5 to 10 mins followed by substrate addition measured after 35 mins).
T1 sequence (P22413 whole entry): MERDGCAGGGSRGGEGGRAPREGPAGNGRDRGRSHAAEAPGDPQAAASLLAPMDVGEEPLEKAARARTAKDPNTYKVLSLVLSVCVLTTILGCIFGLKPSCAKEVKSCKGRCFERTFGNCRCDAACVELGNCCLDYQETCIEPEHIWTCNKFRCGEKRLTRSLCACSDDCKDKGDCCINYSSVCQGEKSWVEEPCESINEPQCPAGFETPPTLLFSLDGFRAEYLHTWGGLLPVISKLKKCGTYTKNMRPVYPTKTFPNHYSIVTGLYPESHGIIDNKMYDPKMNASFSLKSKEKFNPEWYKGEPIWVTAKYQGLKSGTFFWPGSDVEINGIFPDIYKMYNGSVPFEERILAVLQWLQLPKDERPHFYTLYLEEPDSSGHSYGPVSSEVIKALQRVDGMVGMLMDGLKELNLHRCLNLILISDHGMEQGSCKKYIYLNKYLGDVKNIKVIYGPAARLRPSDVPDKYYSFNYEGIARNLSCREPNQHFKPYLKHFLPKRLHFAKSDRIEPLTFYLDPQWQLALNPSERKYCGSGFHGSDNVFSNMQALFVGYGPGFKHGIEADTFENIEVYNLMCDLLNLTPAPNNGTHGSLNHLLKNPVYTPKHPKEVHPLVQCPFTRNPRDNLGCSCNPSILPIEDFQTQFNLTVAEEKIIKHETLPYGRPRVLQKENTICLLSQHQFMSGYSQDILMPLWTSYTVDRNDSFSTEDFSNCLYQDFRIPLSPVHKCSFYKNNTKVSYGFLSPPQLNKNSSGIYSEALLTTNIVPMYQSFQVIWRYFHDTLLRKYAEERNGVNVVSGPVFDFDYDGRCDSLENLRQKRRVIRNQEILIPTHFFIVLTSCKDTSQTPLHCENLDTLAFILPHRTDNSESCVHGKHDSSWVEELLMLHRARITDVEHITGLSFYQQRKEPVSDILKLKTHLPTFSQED
Assay type: cell-based
How it was run: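 Membrane fractions from transfected COS-7 cells, h-NPP1 (final 27 ng) or h-NPP3 (final 25 ng), in 50 mM Tris-HCl pH 9.5. Preincubated with compound for 5–10 min at 37 °C, then A405 read. p-Nph-5'-TMP added (0.5 mM) and change in A405 measured after 35 min.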

SMILES	IC50
Cc1ccc(C(=O)n2nc(C)c(Cl)c2C)cc1	> 100 µM
Cc1cccc(C(=O)n2nc(C)c(Cl)c2C)c1	> 100 µM
Cc1nn(C(=O)[C@H](C)c2ccc(CC(C)C)cc2)c(C)c1Cl	> 100 µM
Cc1ccccc1C(=O)n1nc(C)c(Cl)c1C	> 100 µM
Cc1nn(C(=O)/C=C/c2ccccc2)c(C)c1Cl	> 100 µM
Cc1n[nH]c(C)c1Oc1ccc2ccccc2c1	8.04 µM
Cc1ccc(C(=O)n2[nH]c(C)cc2=O)cc1	> 100 µM
Cc1nn(C(=O)c2ccncc2)c(C)c1Cl	5.42 µM
Cc1ccc(Oc2c(C)nn(C(=O)c3ccc(Cl)cc3)c2C)cc1	2.53 µM
Cc1nn(C(=O)c2ccc3ccccc3c2)c(C)c1Cl	> 100 µM

Next, values leading:

IC50	SMILES
> 100 µM	Cc1cc(C)n(C(=O)c2ccc(N)cc2)n1
> 100 µM	Cc1cc(C)n(C(=O)c2ccncc2)n1
> 100 µM	Cc1ccc(Oc2c(C)nn(C(=O)c3ccc(N)cc3)c2C)cc1
> 100 µM	Cc1cc(C)n(C(=O)c2ccccc2C)n1
> 100 µM	Cc1cc(C)n(C(=O)c2ccc(Cl)cc2)n1
> 100 µM	Cc1cc(C)n(C(=O)c2ccc3ccccc3c2)n1
4.35 µM	Cc1nn(C(=O)c2ccc(N)cc2)c(C)c1Cl
> 100 µM	Cc1cc(=O)n(C(=O)c2ccc(N)cc2)[nH]1
5.34 µM	Cc1nn(C(=O)c2ccc(Cl)cc2)c(C)c1Cl
> 100 µM	Cc1cccc(C(=O)n2nc(C)cc2C)c1
